Source: ChEMBL document CHEMBL1142874, “Design and synthesis of anticonvulsants from a combined phthalimide-GABA-anilide and hydrazone pharmacophore” (Eur J Med Chem, 2007)
Active and inactive are the calls of the source. No cut-off for these calls is given here.

Key:
Mus musculus [1] = test: Anticonvulsant activity in Albino CF1 mouse upto 300 mg/kg, ip in maximal electroshock seizure test; assay type: functional, organism-based; set-up: dose 300 mg/kg
Outline: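 Mice dosed i.p. (0.01 mL/g) at 30, 100 and 300 mg/kg. Electroshock challenge run 30 min and 4 h after dosing.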

Mus musculus [2] = test: Anticonvulsant activity against subcutaneous pentylenetetrazole-induced seizure in Albino CF1 mouse at 300 mg/kg, ip after 0.5 hrs; assay type: functional, organism-based; set-up: dose 300 mg/kg
Outline: (§1)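 Test compounds given i.p. to mice at 0.01 mL/g, at 30, 100 or 300 mg/kg. The seizure challenge followed at 0.5 h and at 4 h after dosing. The value recorded is the lowest dose that protected half or more of the mice. Where no activity was seen, the maximum dose given was 300 mg/kg.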

Mus musculus [3] = test: Anticonvulsant activity against subcutaneous pentylenetetrazole-induced seizure in Albino CF1 mouse at 300 mg/kg, ip after 4 hrs; assay type: functional, organism-based; set-up: dose 300 mg/kg; outline: as §1
Mus musculus [4] = test: Anticonvulsant activity against subcutaneous strychnine-induced seizure in Albino CF1 mouse at 300 mg/kg, ip after 0.5 hrs; assay type: functional, organism-based; set-up: dose 300 mg/kg; outline: as §1
Mus musculus [5] = test: Anticonvulsant activity against intraperitoneal picrotoxin-induced seizure in Albino CF1 mouse at 300 mg/kg, ip after 0.5 hrs; assay type: functional, organism-based; set-up: dose 300 mg/kg
Outline: (§2)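 Mice received the test compound by intraperitoneal injection at 30, 100 or 300 mg/kg. They were then challenged with intraperitoneal picrotoxin and scored for anticonvulsant protection 0.5 h or 4 h after dosing. The value recorded is the lowest dose that protected half or more of the mice. A dash means no activity up to 300 mg/kg.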

Mus musculus [6] = test: Anticonvulsant activity against intraperitoneal picrotoxin-induced seizure in Albino CF1 mouse at 300 mg/kg, ip after 4 hrs; assay type: functional, organism-based; set-up: dose 300 mg/kg; outline: as §2
Mus musculus [7] = test: Neurotoxicity in Albino CF1 mouse at 300 mg/kg, ip after 0.5 hrs by Rotarod test; assay type: toxicity, organism-based; set-up: dose 300 mg/kg, route intraperitoneal; details: in vivo
Outline: (§3)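 Rotarod test in mice pre-trained to stay on the rod for two consecutive 90 s trials. Compounds given i.p. at 30, 100 or 300 mg/kg, with testing at 0.5 h and 4 h. Deficit was scored as failure to keep balance on the rod for 1 min in each of three trials. The value recorded is the lowest dose affecting half or more of the mice.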

Mus musculus [8] = test: Neurotoxicity in Albino CF1 mouse at 300 mg/kg, ip after 4 hrs by Rotarod test; assay type: toxicity, organism-based; set-up: dose 300 mg/kg, route intraperitoneal; details: in vivo; outline: as §3
Mus musculus [9] = test: Anticonvulsant activity against subcutaneous strychnine-induced seizure in Albino CF1 mouse at 300 mg/kg, ip after 4 hrs; assay type: functional, organism-based; set-up: dose 300 mg/kg; outline: as §1
Mus musculus [10] = test: Anticonvulsant activity against subcutaneous strychnine-induced seizure in Albino CF1 mouse at 100 mg/kg, ip after 0.5 hrs; assay type: functional, organism-based; set-up: dose 100 mg/kg; outline: as §1
Mus musculus [11] = test: Anticonvulsant activity against intraperitoneal picrotoxin-induced seizure in Albino CF1 mouse at 100 mg/kg, ip after 0.5 hrs; assay type: functional, organism-based; set-up: dose 100 mg/kg; outline: as §2
Mus musculus [12] = test: Anticonvulsant activity against intraperitoneal picrotoxin-induced seizure in Albino CF1 mouse at 100 mg/kg, ip after 4 hrs; assay type: functional, organism-based; set-up: dose 100 mg/kg; outline: as §2
Mus musculus [13] = test: Anticonvulsant activity against subcutaneous strychnine-induced seizure in Albino CF1 mouse at 100 mg/kg, ip after 4 hrs; assay type: functional, organism-based; set-up: dose 100 mg/kg; outline: as §1
Mus musculus [14] = test: Anticonvulsant activity against subcutaneous pentylenetetrazole-induced seizure in Albino CF1 mouse at 30 mg/kg, ip after 4 hrs; assay type: functional, organism-based; set-up: dose 30 mg/kg; outline: as §1
Mus musculus [15] = test: Neurotoxicity in Albino CF1 mouse at 100 mg/kg, ip after 4 hrs by Rotarod test; assay type: toxicity, organism-based; set-up: dose 100 mg/kg, route intraperitoneal; details: in vivo; outline: as §3
Mus musculus [16] = test: Anticonvulsant activity against subcutaneous pentylenetetrazole-induced seizure in Albino CF1 mouse at 30 mg/kg, ip after 0.5 hrs; assay type: functional, organism-based; set-up: dose 30 mg/kg; outline: as §1
Mus musculus [17] = test: Neurotoxicity in Albino CF1 mouse at 100 mg/kg, ip after 0.5 hrs by Rotarod test; assay type: toxicity, organism-based; set-up: dose 100 mg/kg, route intraperitoneal; details: in vivo; outline: as §3

Row | Structure (SMILES) | Activity (Mus musculus [1]) | Activity (Mus musculus [2]) | Activity (Mus musculus [3]) | Activity (Mus musculus [4]) | Activity (Mus musculus [5]) | Activity (Mus musculus [6]) | Activity (Mus musculus [7]) | Activity (Mus musculus [8]) | Activity (Mus musculus [9]) | Activity (Mus musculus [10]) | Activity (Mus musculus [11]) | Activity (Mus musculus [12]) | Activity (Mus musculus [13]) | Activity (Mus musculus [14]) | Activity (Mus musculus [15]) | Activity (Mus musculus [16]) | Activity (Mus musculus [17])
1 | O=C(CCCN1C(=O)c2ccccc2C1=O)N/N=C\c1ccccc1O | inactive | inactive | inactive | inactive | Active | inactive | Not Active | Not Active | inactive |  |  |  |  |  |  |  | 
2 | O=C(CCCN1C(=O)c2ccccc2C1=O)Nc1ccccc1C(F)(F)F | inactive | inactive | inactive | Active | Active | inactive | Not Active | Active | inactive |  |  |  |  |  |  |  | 
3 | C/C(=N/NC(=O)CCCN1C(=O)c2ccccc2C1=O)c1ccccc1 | inactive | inactive | inactive |  |  |  | Not Active | Not Active |  | Active | Active | Active | Active |  |  |  | 
4 | C/C(=N/NC(=O)CCCN1C(=O)c2ccccc2C1=O)c1cccc(N)c1 | inactive | inactive | inactive | inactive | inactive | inactive | Not Active | Not Active | inactive |  |  |  |  |  |  |  | 
5 | O=C(CCCN1C(=O)c2ccccc2C1=O)Nc1cccc(F)c1 | inactive | inactive | inactive | Active | Active | Active | Active | Not Active | Active |  |  |  |  |  |  |  | 
6 | Cc1ccc(NC(=O)CCCN2C(=O)c3ccccc3C2=O)cc1 | inactive | inactive | inactive | Active | Active | inactive | Not Active | Active | inactive |  |  |  |  |  |  |  | 
7 | O=C(CCCN1C(=O)c2ccccc2C1=O)N/N=C\c1ccc([N+](=O)[O-])cc1 | inactive | inactive | inactive | inactive | inactive | inactive | Not Active | Not Active | inactive |  |  |  |  |  |  |  | 
8 | Cc1c(Cl)cccc1NC(=O)CCCN1C(=O)c2ccccc2C1=O | inactive | Active |  | Active |  | Active | Active |  | inactive |  | Active |  |  | Active | Active |  | 
9 | C/C(=N/NC(=O)CCCN1C(=O)c2ccccc2C1=O)c1ccc(C)cc1 | inactive |  | inactive | inactive | Active | inactive |  | Not Active | inactive |  |  |  |  |  |  | Active | Active
10 | C/C(=N/NC(=O)CCCN1C(=O)c2ccccc2C1=O)c1ccc(O)cc1 | inactive | inactive | inactive |  |  | inactive | Not Active | Not Active | inactive | Active | Active |  |  |  |  |  | 
11 | COc1cc(/C=N\NC(=O)CCCN2C(=O)c3ccccc3C2=O)ccc1O | inactive | inactive | inactive | inactive | Active | inactive | Not Active | Not Active | inactive |  |  |  |  |  |  |  | 
